Reference: ChEMBL document CHEMBL2062525, “Substituted 3-(5-imidazo[2,1-b]thiazolylmethylene)-2-indolinones and analogues: synthesis, cytotoxic activity, and study of the mechanism of action” (J Med Chem, 2012)
Active and inactive are the calls of the source.

Experiments:
[1] = Cytotoxicity against human breast cancer cells after 48 hrs; assay type: functional; conditions: Cancer cell lines
Method in brief: (§1)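 NCI 60-cell panel subpanel lines; compounds first screened at a single 10−5 M, then those passing threshold tested in five-concentration assay over 10−9 to 10−4 M (some to 10−3 M), 48 h exposure. Growth relative to untreated control measured as cell protein; GI50, TGI and LC50 derived; some values are means of two experiments.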

[2] = Cytotoxicity against human CNS cancer cells after 48 hrs; assay type: functional; conditions: Cancer cell lines; method in brief: as §1
NSCLC = experiment: Cytotoxicity against human NSCLC cells after 48 hrs; assay type: functional; method in brief: as §1
[3] = Cytotoxicity against human leukemia cells after 48 hrs; assay type: functional; conditions: Leukemia cell
Method in brief: (§2)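 NCI 60-cell panel (subpanels include leukemia and prostate). […] Percent growth relative to untreated control; some repeats averaged over two experiments.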

[4] = Inhibition of bovine brain tubulin assembly after 20 mins; design: species or system Bos taurus
[5] = Cytotoxicity against human renal cancer cells after 48 hrs; assay type: functional; conditions: Cancer cell lines; for CC50: read-out: LC50 (the source's name); method in brief: as §1
[6] = Cytotoxicity against human ovarian cancer cells after 48 hrs; assay type: functional; conditions: Cancer cell lines; method in brief: as §1
Bos taurus = species: Bos taurus; experiment: Displacement of [3H]colchicine from bovine brain tubulin at 5 uM after 10 mins
[7] = Cytotoxicity against human melanoma cells after 48 hrs; assay type: functional; conditions: Melanoma cell; for CC50: read-out: LC50 (the source's name); method in brief: as §1
[8] = Cytotoxicity against human COLON cells after 48 hrs; assay type: functional; method in brief: as §1
[9] = Cytotoxicity against human prostate cancer cells after 48 hrs; assay type: functional; conditions: Cancer cell lines; method in brief: as §2
[10] = molecular target: MAP kinase p38 (Homo sapiens) (UniProt O15264+Q15759+Q16539+P53778); experiment: Inhibition of p38 phosphorylation at Thr180/Tyr182 in human HeLa cells at 1 uM after 3 hrs by Western blotting analysis; assay type: cell-based
Method in brief: (§3)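 HeLa cells in RPMI 1640 with 10% FBS, treated 3 h at 1 μM. Lysates centrifuged 15,000 × g 15 min; 80 μg protein per lane by SDS-PAGE, nitrocellulose transfer, phospho-specific and total primary antibodies, peroxidase anti-rabbit secondary, ECL chemiluminescence.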

HT-29 [11] = experiment: Cell cycle arrest in human HT-29 cells assessed as increase of cell population at G2/M phase at 100 nM after 24 hrs by flow cytometry; assay type: functional, cell-based
Method in brief: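 HT-29 cells in RPMI 1640 with 10% FBS, 2 mM L-glutamine, 37 °C, 5% CO2; treated 24 h, DMSO 0.01% in medium. Fixed in 70% ethanol at −20 °C ≥12 h, RNase A (10 μg/mL) 30 min at 37 °C, DNA stained with PI (50 μg/mL), flow cytometry; one experiment representative of three.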

HT-29 [12] = experiment: Induction of apoptosis in human HT-29 cells assessed as increase in caspase activity at 500 nM after 48 hrs by fluorometry; assay type: functional, cell-based
Method in brief: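 Cells exposed 48 h to 500 nM; DEVD-cleaving caspase (DEVDase) activity measured fluorometrically in cell extracts; mean ± s.e.m. of four determinations.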

HT-29 [13] = experiment: Induction of apoptosis in human HT-29 cells assessed as increase in early apoptotic cells after 24 hrs by annexin-V-FLUOS and propidium iodide staining based flow cytometry (reference value: 3.9%); assay type: functional
HT-29 [14] = experiment: Induction of apoptosis in human HT-29 cells at 100 nM after 24 hrs by trypan blue exclusion assay; assay type: functional, cell-based
Method in brief: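 HT-29 cells plated at 2×10^4 cells/cm2, treated 24 h in triplicate (DMSO 0.01%; DMSO-only controls); viable cells counted by trypan blue exclusion; mean ± s.e.m. of three determinations.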

HT-29 [15] = experiment: Induction of apoptosis in human HT-29 cells assessed as chromatin condensation by propidium iodide staining method; assay type: functional, cell-based
Method in brief: (§4)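 HT-29 cells on glass coverslips (1×10^4 cells/cm2), treated 24 h; fixed in 3% paraformaldehyde, ethanol-permeabilized; nuclei stained with PI and viewed by laser scanning confocal microscopy for chromatin condensation and nuclear fragmentation; representative of three experiments.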

HT-29 [16] = experiment: Induction of apoptosis in human HT-29 cells assessed as nuclear fragmentation by propidium iodide staining method; assay type: functional, cell-based; method in brief: as §4
[17] = molecular target: AMP-activated protein kinase, AMPK (Homo sapiens) (UniProt P54646+O43741+P54619+Q9UGJ0+Q9Y478+Q13131+Q9UGI9); experiment: Inhibition of AMPK phosphorylation at Thr172 in human HeLa cells at 1 uM after 3 hrs by Western blotting analysis; assay type: cell-based; method in brief: as §3
[18] = molecular target: Mitogen-activated protein kinase; ERK1/ERK2 (Homo sapiens) (UniProt P27361+P28482); experiment: Inhibition of ERK1/2 phosphorylation at Thr202/Tyr204 in human HeLa cells at 1 uM after 3 hrs by Western blotting analysis; assay type: cell-based; method in brief: as §3
[19] = molecular target: Serine/threonine-protein kinase mTOR (Homo sapiens) (UniProt P42345); experiment: Inhibition of mTOR phosphorylation at ser2448 in human HeLa cells at 1 uM after 3 hrs by Western blotting analysis; assay type: cell-based; method in brief: as §3
HeLa = experiment: Inhibition of Akt phosphorylation at ser473 in human HeLa cells at 1 uM after 3 hrs by Western blotting analysis; assay type: cell-based; method in brief: as §3
[20] = molecular target: c-Jun N-terminal kinase, JNK (Homo sapiens) (UniProt P45983+P53779+P45984); experiment: Inhibition of JNK phosphorylation at Thr183/Tyr185 in human HeLa cells at 1 uM after 3 hrs by Western blotting analysis; assay type: cell-based; method in brief: as §3
HT-29 [21] = experiment: Induction of cell cycle arrest in human HT-29 cells assessed as increase in p21 expression after 24 hrs by immunofluorescence confocal microscopy; assay type: functional, cell-based
Method in brief: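 On coverslips, HT-29 cells were treated 24 h, fixed with 3% paraformaldehyde, permeabilized with 70% ice-cold ethanol, stained with anti-p21 then FITC secondary (1 h, room temperature each), nuclei counterstained with PI; confocal microscopy; representative of three experiments.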

Chain of Mitogen-activated protein kinase; ERK1/ERK2 (Homo sapiens) (P27361 whole entry, looked up): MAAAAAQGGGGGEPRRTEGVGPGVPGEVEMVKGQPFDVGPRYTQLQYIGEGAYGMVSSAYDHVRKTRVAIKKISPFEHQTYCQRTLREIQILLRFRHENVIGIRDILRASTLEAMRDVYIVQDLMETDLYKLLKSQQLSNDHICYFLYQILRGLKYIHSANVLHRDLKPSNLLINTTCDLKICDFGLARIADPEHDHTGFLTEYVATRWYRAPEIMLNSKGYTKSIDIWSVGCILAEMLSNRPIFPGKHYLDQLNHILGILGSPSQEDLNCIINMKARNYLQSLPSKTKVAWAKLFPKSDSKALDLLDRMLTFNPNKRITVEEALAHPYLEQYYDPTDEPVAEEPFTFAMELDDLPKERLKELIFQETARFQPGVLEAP
Chain of Mitogen-activated protein kinase; ERK1/ERK2 (Homo sapiens) (P28482 whole entry, looked up): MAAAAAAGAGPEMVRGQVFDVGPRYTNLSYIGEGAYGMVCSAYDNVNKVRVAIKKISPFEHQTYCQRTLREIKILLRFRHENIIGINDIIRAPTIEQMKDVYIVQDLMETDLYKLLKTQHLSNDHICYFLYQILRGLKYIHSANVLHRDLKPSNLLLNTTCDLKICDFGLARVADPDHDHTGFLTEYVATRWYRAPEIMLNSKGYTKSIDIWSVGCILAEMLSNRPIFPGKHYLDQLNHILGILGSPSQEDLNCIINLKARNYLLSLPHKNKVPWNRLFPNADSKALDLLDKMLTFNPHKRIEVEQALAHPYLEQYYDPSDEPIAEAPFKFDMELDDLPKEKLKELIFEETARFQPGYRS

With Cc1nn2c(/C=C3/C(=O)Nc4c3ccc3ccccc43)c(C)nc2s1 the GI50 [1] was 0.3 µM, the LC50 [1] was 75.9 µM and the TGI [1] was 6.31 µM. The GI50 [2] was 0.39 µM, the LC50 [2] was 46.8 µM and the GI50 (NSCLC) was 0.87 µM. It also gave an LC50 (NSCLC) of 74.1 µM, a TGI (NSCLC) of 15.5 µM and a GI50 [3] of 0.17 µM. It also gave an LC50 (concentration killing 50% of cells) [3] of 66.1 µM, a TGI [3] of 3.31 µM and an IC50 [4] of 16 µM. For the same compound, the GI50 [5] was 0.83 µM, the TGI [5] was 10.5 µM and the CC50 [5] was 56.2 µM. The GI50 [6] was 0.91 µM, the LC50 (concentration killing 50% of starting cells) [6] was 56.2 µM and the TGI [6] was 11.8 µM. For the same compound, the inhibition (Bos taurus) was 45%, the GI50 [7] was 0.68 µM and the TGI [7] was 17 µM. It also gave a CC50 [7] of 70.8 µM, a GI50 [8] of 0.35 µM and an LC50 (concentration giving 50% net cell kill) [8] of 49 µM. The TGI [8] was 6.61 µM, the GI50 [9] was 0.38 µM and the LC50 (concentration killing 50% of cells) [9] was 15.1 µM. The TGI [9] was 5.13 µM.
For COc1nc2sccn2c1/C=C1/C(=O)Nc2cc(Cl)ccc21, the GI50 [1] was 0.54 µM, the TGI [1] was 58.9 µM and the GI50 [2] was 0.35 µM. It also gave an LC50 [2] of 75.9 µM, a TGI [2] of 16.2 µM and a GI50 (NSCLC) of 1.29 µM. The TGI (NSCLC) was 79.4 µM, the GI50 [3] was 0.14 µM and the TGI [3] was 5.37 µM. For the same compound, the IC50 [4] was 13 µM, the GI50 [5] was 0.62 µM and the TGI [5] was 49 µM. The CC50 [5] was 85.1 µM, the GI50 [6] was 0.65 µM and the LC50 (concentration killing 50% of starting cells) [6] was 89.1 µM. It also gave a TGI [6] of 21.4 µM, an inhibition (Bos taurus) of 53% and a GI50 [7] of 0.21 µM. For the same compound, the TGI [7] was 34.7 µM, the CC50 [7] was 93.3 µM and the GI50 [8] was 0.33 µM. For the same compound, the LC50 (concentration giving 50% net cell kill) [8] was 79.4 µM, the TGI [8] was 22.4 µM and the GI50 [9] was 0.39 µM. The TGI [9] was 69.2 µM.
With COc1ccc2c(c1)/C(=C\c1c(-c3ccccn3)nc3sccn13)C(=O)N2 the inhibition [10] was “Active”, the GI50 [1] was 0.04 µM and the LC50 [1] was 46.8 µM. For the same compound, the TGI [1] was 8.32 µM, the Activity (HT-29 [11]) was “Active” and the GI50 [2] was 0.03 µM. For the same compound, the LC50 [2] was 34.7 µM, the TGI [2] was 2.57 µM and the Activity (HT-29 [12]) was “Active”. It also gave an Activity (HT-29 [13]) of 23%, a GI50 (NSCLC) of 0.11 µM and an LC50 (NSCLC) of 39.8 µM. For the same compound, the TGI (NSCLC) was 6.46 µM, the Activity (HT-29 [14]) was “Active” and the GI50 [3] was 0.02 µM. For the same compound, the Activity (HT-29 [15]) was “Active”, the IC50 [4] was 9.1 µM and the Activity (HT-29 [16]) was “Active”. The inhibition [17] was “Active”, the inhibition [18] was “Active” and the GI50 [5] was 0.07 µM. For the same compound, the TGI [5] was 4.68 µM, the CC50 [5] was 28.8 µM and the inhibition [19] was “inactive”. The GI50 [6] was 0.04 µM, the LC50 (concentration killing 50% of starting cells) [6] was 17 µM and the TGI [6] was 2.19 µM. It also gave an inhibition (Bos taurus) of 36%, a GI50 [7] of 0.02 µM and a TGI [7] of 6.76 µM. For the same compound, the CC50 [7] was 38.9 µM, the inhibition (HeLa) was “Active” and the LC50 (concentration giving 50% net cell kill) [8] was 15.1 µM. The TGI [8] was 1.35 µM, the GI50 [9] was 0.03 µM and the TGI [9] was 3.98 µM. The inhibition [20] was “Active” and the Activity (HT-29 [21]) was “Active”.
